Arbovirus anti = blocks arbovirus infection; arbovirus infection cell-based antiviral screen; inhibition, % at 10 µM; hit rate 0.37% among 200,000; in the data active = inhibition above about 30%
Calpain2 inh = inhibitors of pig calpain II | AID 1236 | purified calpain II, fluorogenic peptide substrate, 30 min | inhibition, % at 16 µM | hit rate 0.37% among 220,000;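 active = inhibition above about 50%, limit read from the data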
Mdm2 ligase inh = blocks human Mdm2 ubiquitin ligase activity | hit rate 0.11% among 210,000 | signal enhancement, % at 5 µM | Q00987 | cell-based MDM2 ubiquitination luciferase reporter, 2 h; 0 = plate control, 100 = twice control, blank-subtracted;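 active = signal enhancement of 30% or more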;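 also: luminescence tracks abundance of the self-degrading MDM2-luciferase fusion protein; higher signal means inhibition of MDM2 E3 ligase activity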
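Buffer or medium: Cells held in DMEM | Assay system: Stable mammalian line carrying autodegrading MDM2–luciferase fusion reporter | Quantity: 2000 cells/well | Times: 4 h settle plus 2 h compound, 37 °C | Doses: One concentration, 5 µM, with 0.2% DMSO | Technique: Luminescence with SteadyLite reagent, 15 min at room temperature | Benchmarks: Plate controls and plate blanks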
PKD1 inh = inhibitors of human PKD1 kinase. PKD1 kinase fluorescence polarization assay. hit rate 0.056% among 200,000. inhibition, % (test concentration not listed). Q15139; in the data active = inhibition above about 50%
ROMK mod = modulates human ROMK potassium channel activity; P48048; Tet-inducible ROMK, thallium flux fluorescence; actives lie on both sides; B-score at 10 µM; hit rate 2% among 130,000;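 active = signal ratio slope over the read window, or its plate-corrected B-score, at least 3 SD from the plate mean, either direction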;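 also: B-score of the F/F0 ratio slope over 7 to 12 s after thallium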
Target sequence (P48048 whole entry, looked up): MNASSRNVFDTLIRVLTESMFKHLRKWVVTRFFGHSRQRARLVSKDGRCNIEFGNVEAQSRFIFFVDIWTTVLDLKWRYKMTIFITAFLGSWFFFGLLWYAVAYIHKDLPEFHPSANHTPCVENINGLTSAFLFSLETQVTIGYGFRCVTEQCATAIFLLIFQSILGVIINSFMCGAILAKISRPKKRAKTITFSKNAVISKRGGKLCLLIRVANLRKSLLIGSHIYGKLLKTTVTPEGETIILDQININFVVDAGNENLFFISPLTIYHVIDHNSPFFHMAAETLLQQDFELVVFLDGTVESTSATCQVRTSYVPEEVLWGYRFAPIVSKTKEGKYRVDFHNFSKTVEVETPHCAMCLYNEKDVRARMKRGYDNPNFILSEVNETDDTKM
KCC2 mod = modulates chloride dependent transport by human KCC2. Q9H2X9. KCC2 cells, thallium flux FluoZin-2 fluorescence. B-score of Tl+ flux slope (higher = more flux/activation; lower = inhibition) at 10 µM. hit rate 2.2% among 190,000. AID 1456;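 active = thallium flux slope and its plate-corrected score both differing from the plate sample mean at a set confidence after two filtering rounds, in either direction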;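 also: slope of fluorescence scaled to starting intensity during 10 to 20 s after thallium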
KCC2 secondary = confirmation of human KCC2 transport modulators | HEK293-KCC2, thallium flux, FluoZin2 fluorescence; hits give high values | normalised thallium flux (F/F0 slope) at 10 µM | hit rate 15% among 3,700 | shares compounds with KCC2 mod;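 active = thallium flux slope above the same plate's solvent-only control mean plus 3 SD; inconclusive = the two replicate wells disagree; inactive = no significant difference from solvent-only control wells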
KCC2 bumet counter = bumetanide-insensitive thallium flux in KCC2 cells with ouabain, counter-screen. shares compounds with KCC2 mod. HEK293-KCC2 + bumetanide/ouabain, thallium flux FluoZin2; hits give high values. normalized thallium flux at 10 µM. hit rate 49% among 3,700;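 active = thallium entry rate above the same plate's blocked-transporter control wells by more than 3 SD; inconclusive = the two repeat wells disagree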;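 also: raw slope of fluorescence over initial fluorescence between 10 and 20 s after thallium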
KCC2 sec2 = KCC2 (human) modulation, second secondary assay; hit rate 23% among 3,700; normalized thallium flux at 10 µM; HEK293-KCC2, thallium flux FluoZin2 fluorescence; actives lie on both sides; F/F0 rise rate, 10–20 s post-thallium; shares compounds with KCC2 mod;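 active = thallium flux slope more than 3 SD above or below the plate's solvent-only control mean, mostly below; inconclusive = the two repeat wells disagreed; inactive = no significant shift from solvent-only controls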;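 also: raw slope with 0.1% DMSO as baseline and bumetanide as block control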
HEK293 Tl flux = parental HEK flux effect, counter-screen; thallium flux rate (normalised fluorescence) at 10 µM; hit rate 46% among 3,700; HEK293 parental cells, thallium flux FluoZin2, ouabain; baseline-ratio fluorescence slope, 10–20 s after thallium; shares compounds with KCC2 mod;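 active = thallium flux rate significantly above the same plate's solvent-only control wells, beyond their mean plus 3 SD; inconclusive = the two replicate wells gave conflicting results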
KCC2 retest ouab = modulates human KCC2 on retest with ouabain; HEK293-KCC2, thallium flux FluoZin2 fluorescence; bidirectional: low = inhibitor, high = activator; AID 1717; raw Tl+ flux slope (below DMSO = inhibition, above = activation) at 10 µM; hit rate 48% among 3,700; shares compounds with KCC2 mod;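 active = thallium flux slope beyond 3 SD from same-plate DMSO control mean in most replicates, usually higher, sometimes lower; inconclusive = repeat tests gave conflicting results; inactive = no significant difference from controls in most replicates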;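 also: slope of initial-normalized fluorescence between seconds 10 and 20 after thallium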
HEK counter2 = parental HEK flux effect, counter-screen 2. thallium flux slope at 10 µM. HEK293 parental, thallium flux FluoZin-2 fluorescence slope. hit rate 33% among 3,700. shares compounds with KCC2 mod;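 active = thallium flux slope above the same plate's solvent-control mean plus 3 SD in both duplicate wells; inconclusive = duplicate wells that disagreed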;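 also: run without ouabain in cells lacking the KCC2 cotransporter; slope of fluorescence scaled to its starting value between 10 and 20 s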
The depositor's hits bear a star; ? = inconclusive; . = no result shown. This is a sample that favours compounds with a hit; in the whole collection about 3.7% have one here.

SMILES	Arbovirus anti	Calpain2 inh	Mdm2 ligase inh	PKD1 inh	ROMK mod	KCC2 mod	KCC2 secondary	KCC2 bumet counter	KCC2 sec2	HEK293 Tl flux	KCC2 retest ouab	HEK counter2
c1cncc(-c2nnc(SCc3cccc4ccccc34)o2)c1	-21	13	-22	-21	.	-4.3*	0.0087	0.0064	0.029	0.0064	0.02	0.0092
CC(NC(=O)CCc1nnc(-c2ccc(-c3ccccc3)cc2)o1)c1nccs1 (stereo unspecified)	-2	-10	-9	-6	0.8	-4.1*	0.015	0.0046	0.024*	0.0071	0.014	0.0098
COc1cccc(C2=NN(C(=O)CCCC(=O)O)C(c3cccs3)C2)c1 (stereo unspecified)	.	12	-11	.	-0.49	0.048	.	.	.	.	.	.
Cc1cc(C)cc(NC(=S)N=Nc2c(O)n(C)c3ccc(S(=O)(=O)N4CCOCC4)cc23)c1	-13	-21	-11	-10	.	6.7*	0.0068	0.018*	?	0.025*	0.027*	0.017*
COC(=O)c1ccc(S(=O)(=O)N2CCC(C(N)=O)CC2)n1C	.	-1	-21	.	0.65	1.2	.	.	.	.	.	.
Cc1c(Cl)cnc(NC(=O)COC(=O)CCc2nc3ccccc3s2)c1Cl	-2	-1	-6	-2	.	-0.75	.	.	.	.	.	.
COc1cccc(-c2nc(NCCN3CCOCC3)c3ccccc3n2)c1O	-34	-28	-25	-2	-0.84	-0.041	0.01	0.0072	0.033	0.0078	0.021	?
CCOC(=O)c1c(NC(=O)CSc2nnc(Cc3ccccc3)o2)sc(C)c1C	12	-2	-1	-14	.	-3.4	.	.	.	.	.	.
CCc1n[nH]c(=S)n1/N=C/c1ccc(N(C)c2ccccc2)cc1	-2	40	1	0	-0.22	9.5*	0.0098	0.019*	0.032	0.029*	0.026*	0.012
Cc1cccc(Nc2nnc(SC/C(O)=C(\C#N)c3nc4ccccc4[nH]3)s2)c1C	29	-90	0	5	0.41	-3.2	.	.	.	.	.	.
CCCCCCCn1c(NC(=O)CC)nc2ccccc21	.	15	-1	.	.	6.5*	?	0.027*	0.031	0.011*	0.025	0.011*
COc1cc(OC)c(OC)cc1CNCCNC(=O)c1nonc1N	1	3	-8	2	0.37	.	.	.	.	.	.	.
CC(NC(=O)c1nn(C)c(=O)c2ccccc12)c1ccc(F)cc1 (stereo unspecified)	-8	-4	-16	-3	-0.015	.	.	.	.	.	.	.
Fc1ccc(/C=N/NC(=S)Nc2cccnc2)cc1F	-2	1	-10	-11	-0.38	2.8	.	.	.	.	.	.
Cc1ccc(S(=O)(=O)NC2=NCN(Cc3ccccc3)CN2)cc1	5	3	-16	4	-0.31	-3.3*	0.0084	0.0061	0.033	0.0078	?	0.011
COC(=O)c1ccc(NC(=O)CC2C(=O)N(c3ccc(C)cc3)C(=O)N2CC(C)C)cc1 (stereo unspecified)	18	5	-6	-5	0.38	.	.	.	.	.	.	.
CC(=O)C1=C(C)NC(SCC(N)=O)=C(C#N)C1C (stereo unspecified)	17	3	-13	-1	.	0.48	.	.	.	.	.	.
CN(c1ccc([N+](=O)[O-])cc1C(N)=O)C1CCCCC1	21	4	-5	-2	-1.5	0.018	.	.	.	.	.	.
Cc1ccc(NC(=S)N=Nc2c(O)[nH]c3ccccc23)cc1	-13	-4	-1	1	0.27	4.3*	0.0076	0.018*	0.033	0.02*	0.032*	0.013*
S=C(N/N=C/c1ccc2ncccc2c1)Nc1ccccc1	-14	21	-8	8	0.34	6.5*	0.017	0.021*	0.029	0.011*	0.019	0.014*
CCCCNC(=S)N/N=C/c1ccccc1F	1	72*	1	2	0.72	7.2*	0.011	0.038*	0.033	0.019*	?	0.012*
CCCCC(=O)N(CCOC)c1nnc(-c2ccccc2C)s1	4	24	-5	2	-0.63	0.079	.	.	.	.	.	.
CCC1(c2ccc(Cl)cc2)NC(=S)N(c2ccc(C)cc2)N1 (stereo unspecified)	-24	4	7	-11	0.68	52*	0.041*	0.096*	?	0.083*	0.074*	0.028*
O=C(O)c1ccc(/C=N/NC(=O)c2cc(-c3ccc4c5c(cccc35)CC4)n[nH]2)cc1	-18	-57	-9	-11	.	-2.2	.	.	.	.	.	.
O=C(NC(=S)Nc1ccc(CN2CCOCC2)cc1)c1cc2ccccc2o1	-4	31	-11	-3	-0.22	12*	0.0065	0.016*	0.032	0.02*	0.029*	0.015*
SMILES	Arbovirus anti	Calpain2 inh	Mdm2 ligase inh	PKD1 inh	ROMK mod	KCC2 mod	KCC2 secondary	KCC2 bumet counter	KCC2 sec2	HEK293 Tl flux	KCC2 retest ouab	HEK counter2
O=C(NCc1ccco1)c1nc2c(nnn2Cc2ccccc2Cl)c(=O)[nH]1	0	-8	.	-8	1.1	-3.3*	0.0082	0.0067	0.028	?	0.014*	0.0089
S=c1nc(C2CCCCC2)n(-c2ccccc2)[nH]1	5	-10	-36	0	.	126*	0.055*	0.14*	0.048*	0.078*	0.11*	0.031*
O=c1c2ccccc2c(-c2n[nH]c(=S)o2)nn1Cc1ccccc1	1	4	4	2	1.7	-4.9*	0.0088	0.0057	?	0.0068	0.014*	?
O=C(O)c1ccc(C2CCCCC2)cn1	-20	-8	-17	6	0.01	8.3*	0.011	0.0089*	0.03	0.0077	0.019	0.01
C=C1c2cc3c(cc2NC(=S)N1Cc1ccccc1)OCO3	.	13	-12	.	.	53*	0.016*	0.099*	0.032	0.035*	0.047*	0.016*
Cc1nc(NS(=O)(=O)c2ccc(Cl)s2)c2c3c(sc2n1)CCCC3	.	-14	.	.	.	-3.1	.	.	.	.	.	.
Cc1cc(NC(=O)NCC(F)(F)F)no1	.	-12	-78	.	.	0.74	.	.	.	.	.	.
Cc1ccc(/C=N\Nc2nc3ccc(Cl)cc3[nH]2)o1	-7	14	-18	-6	-0.098	4.8*	0.0071	0.0043	0.031	?	0.019	0.012
Cc1ccc(C(=O)CSc2nnc3c4ccccc4nc(C(C)(C)C)n23)cc1	-7	-15	-17	-15	-0.099	16*	0.014*	0.043*	0.031	0.019*	0.032*	0.012*
Cc1ccnc(NC(=O)CN2C(=O)c3ccccc3C2=O)c1	3	3	-10	-3	-0.53	0.26	.	.	.	.	.	.
S=C(NCc1ccccc1Cl)Nc1ccccc1Cl	4	1	-20	-4	-2.1	6.1*	0.0089	0.012*	0.029	0.0075	?	0.0086

Screening results: PubChem, several laboratories
